Values after ≈ are worked out from the molar mass of the structure shown.
Legend:
Format in all cases: functional
[1] = test system: Mycobacterium tuberculosis variant bovis; assay: Minimum inhibitory concentration against Mycobacterium bovis
Summary of the method: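 Alamar blue microplate assay in 7H9GC. BCG or M. avium ATCC 25291 at 2.5 × 10⁵ CFU/mL final, exposed to compound at 100, 50, 10 and 1 µg/mL in triplicate. Reagent added after 6+ days once growth controls turned pink, read after 24 h visually and by fluorescence. MIC₉₀ taken as the lowest concentration giving ~90% growth inhibition.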

[2] = test system: Mycobacterium tuberculosis variant bovis; assay: Inhibition of growth of Mycobacterium bovis was determined using microplate alamar blue assay at 0.5-1 ug/mL concentration with compound dissolved in DMSO
[3] = test system: Mycobacterium tuberculosis variant bovis; assay: Inhibition of growth of Mycobacterium bovis was determined using microplate alamar blue assay at 100 ug/mL concentration with compound dissolved in DMSO
Summary of the method: (§1)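 MABA in 7H9GC medium; M. bovis BCG or M. avium ATCC 25291 frozen inocula at 2.5 × 10⁵ CFU/mL final, 100× DMSO stocks diluted into medium. Incubated 6 days, then alamar blue plus 20% Tween-80 added once bacteria-only wells turned pink, read 24 h later by fluorescence. % inhibition = […]. Triplicate wells, three experiments, mean reported.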

[4] = test system: Mycobacterium tuberculosis variant bovis; assay: Inhibition of growth of Mycobacterium bovis was determined using microplate alamar blue assay at 50 ug/mL concentration with compound dissolved in DMSO; summary of the method: as §1
[5] = test system: Mycobacterium tuberculosis variant bovis; assay: Inhibition of growth of Mycobacterium bovis was determined using microplate alamar blue assay at 10 ug/mL concentration with compound dissolved in DMSO; summary of the method: as §1
[6] = test system: Mycobacterium tuberculosis variant bovis; assay: Inhibition of growth of Mycobacterium bovis was determined using microplate alamar blue assay at 1 ug/mL concentration with compound dissolved in DMSO; summary of the method: as §1

| Compound | MIC90 [1] [µg/mL] | Inhibition [2] [%] | inhibition at 100 µg/mL [3] [%] | inhibition at 50 µg/mL [4] [%] | inhibition at 10 µg/mL [5] [%] | inhibition at 1 µg/mL [6] [%] |
| --- | --- | --- | --- | --- | --- | --- |
| CO[C@H]1/C=C/O[C@@]2(C)Oc3c(C)c(O)c4c(O)c(c(/C=N/N5CCN(C)CC5)c(O)c4c3C2=O)NC(=O)/C(C)=C\C=C\[C@H](C)[C@H](O)[C@@H](C)[C@@H](O)[C@@H](C)[C@H](OC(C)=O)[C@@H]1C [RIFAMPIN] | 1 (≈ 1.22 µM) | 100 |  |  |  |  |
| CCCCCC#Cc1cn([C@H]2C[C@H](O)[C@@H](CO)O2)c(=O)[nH]c1=O |  |  | 60 | 60 |  |  |
| CCCCCCCCC#Cc1cn([C@H]2C[C@H](O)[C@@H](CO)O2)c(=O)[nH]c1=O | 100 (≈ 274 µM) |  | 90 | 50 | 0 |  |
| CCCCCCCCCCC#Cc1cn([C@H]2C[C@H](O)[C@@H](CO)O2)c(=O)[nH]c1=O | 50 (≈ 127 µM) |  | 90 | 90 | 70 | 25 |
| CCCCCCCCC#Cc1cn([C@H]2C[C@H](O)[C@@H](CO)O2)c(=O)nc1N | 50 (≈ 138 µM) |  | 90 | 90 | 10 |  |
| CCCCCCCCCCCCC#Cc1cn([C@H]2C[C@H](O)[C@@H](CO)O2)c(=O)[nH]c1=O | 10 (≈ 23.8 µM) |  | 90 | 90 | 90 | 33 |
| CCCCCCCCCCC#Cc1cn([C@H]2C[C@H](O)[C@@H](CO)O2)c(=O)nc1N | 10 (≈ 25.5 µM) |  | 90 | 90 | 90 | 25 |

Reference: ChEMBL document CHEMBL1140381, “Design and studies of novel 5-substituted alkynylpyrimidine nucleosides as potent inhibitors of mycobacteria” (2005)
